pIC50: −log10 of the molar value. The source made the active and inactive calls. The calls are words filed in the database; no cut-off is given here.
Assays:
[1] = system: CAKI-1; assay: Antiproliferative activity against human CAKI-1 cells assessed as cell growth inhibition incubated for 24 hrs by MTT assay; format: functional, cell-based; settings: CAKI-1, 24 h
[2] = system: A498; assay: Induction of apoptosis in human A498 cells at 0.75 to 1.5 uM measured after 24 hrs by Annexin-V/propidium iodide staining based flow cytometry relative to control; format: functional; settings: dose 0.75-1.5 µM
How it was run: (§1)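 Cells in supplemented medium with 10% FBS at 37 °C, 5% CO2, exposed to 0.75 or 1.5 μM compound, or DMSO as negative control, for 24 h. Apoptosis assessed by annexin V/PI staining per kit instructions, then flow cytometry; apoptotic cell percentage quantified against control.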

[3] = target: T1, Protein deacetylase HDAC6 (Homo sapiens, UniProt Q9UBN7); assay: Inhibition of human full-length recombinant HDAC6 preincubated for 5 mins followed by HDAC substrate addition and further incubated for 45 mins by fluorescence microplate reader assay
T1 sequence (Q9UBN7 whole entry): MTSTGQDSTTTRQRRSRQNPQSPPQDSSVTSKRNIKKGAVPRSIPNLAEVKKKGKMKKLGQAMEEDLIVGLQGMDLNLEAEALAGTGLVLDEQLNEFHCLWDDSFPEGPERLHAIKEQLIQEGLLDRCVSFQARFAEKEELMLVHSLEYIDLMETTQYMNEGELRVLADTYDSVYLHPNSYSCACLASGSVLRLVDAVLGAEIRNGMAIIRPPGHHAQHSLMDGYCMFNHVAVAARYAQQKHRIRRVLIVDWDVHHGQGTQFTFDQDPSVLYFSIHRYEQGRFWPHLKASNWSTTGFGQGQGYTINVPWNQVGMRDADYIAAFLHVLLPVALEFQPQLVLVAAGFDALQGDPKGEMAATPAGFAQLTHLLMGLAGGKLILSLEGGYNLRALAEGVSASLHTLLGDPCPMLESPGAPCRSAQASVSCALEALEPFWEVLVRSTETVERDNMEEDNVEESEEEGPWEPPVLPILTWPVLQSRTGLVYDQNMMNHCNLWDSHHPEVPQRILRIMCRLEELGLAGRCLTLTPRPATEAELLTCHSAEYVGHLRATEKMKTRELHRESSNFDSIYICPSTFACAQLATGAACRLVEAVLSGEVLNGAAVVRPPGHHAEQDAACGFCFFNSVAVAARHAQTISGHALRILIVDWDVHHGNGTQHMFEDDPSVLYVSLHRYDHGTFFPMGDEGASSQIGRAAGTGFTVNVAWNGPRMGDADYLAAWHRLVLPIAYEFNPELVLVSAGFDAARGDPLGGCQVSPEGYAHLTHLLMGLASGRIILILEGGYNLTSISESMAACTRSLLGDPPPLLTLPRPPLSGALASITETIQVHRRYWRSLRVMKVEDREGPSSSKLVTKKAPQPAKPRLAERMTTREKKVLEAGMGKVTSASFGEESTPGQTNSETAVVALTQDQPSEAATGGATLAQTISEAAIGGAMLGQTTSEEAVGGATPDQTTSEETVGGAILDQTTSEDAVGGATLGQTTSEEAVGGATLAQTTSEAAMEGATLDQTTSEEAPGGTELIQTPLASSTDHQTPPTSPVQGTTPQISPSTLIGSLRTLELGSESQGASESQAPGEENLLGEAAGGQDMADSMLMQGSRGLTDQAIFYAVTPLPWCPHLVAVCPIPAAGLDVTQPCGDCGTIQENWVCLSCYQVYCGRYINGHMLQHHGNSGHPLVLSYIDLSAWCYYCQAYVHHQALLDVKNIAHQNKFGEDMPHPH

[4] = target: Focal adhesion kinase 1 (Homo sapiens, UniProt Q05397); assay: Inhibition of FAK (unknown origin) by FRET-based Z'-Lyte assay
How it was run: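 Recombinant FAK kinase activity measured with the FRET-based Z'-LYTE format; the same platform was used for a kinase panel (FAK, FLT, FRK, IGF-1R, BTK). IC50 values determined.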

[5] = system: KG-1; assay: Growth inhibition of human KG-1 cells at 10 uM incubated for 24 hrs by MTT assay relative to control; format: functional; settings: KG-1, 24 h
How it was run: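 Cells seeded at 1 × 10^4 per well, cultured overnight, then exposed to 10 μM compound or DMSO (negative control) for 24 h. After a PBS wash, MTT (2 mg/ml) was added for 4 h at 37°C and formazan dissolved in DMSO. OD read at 570 nm. Growth inhibition = 1 − (OD treated/OD control); at least three independent experiments.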

[6] = system: A498; assay: Induction of apoptosis in human A498 cells assessed as activation of caspase-3 measured after 24 hrs by ELISA relative to control; format: functional
How it was run: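 A-498 lysates were assayed for active caspase-3 protein by ELISA. Samples or standards were incubated 2 h at room temperature, then caspase-3 (active) detection antibody for 1 h, anti-rabbit IgG-HRP for 30 min, and chromogen for 30 min. After the stop solution, the plate was read and values were taken from a fitted standard curve in pg/ml versus a negative control.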

[7] = system: CAKI-1; assay: Induction of cell cycle arrest in human CAKI-1 cells assessed as decrease in cell population at G1 phase at 1.5 uM incubated for 24 hrs by propidium iodide based flow cytometry analysis; format: functional
How it was run: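 Cells at 1 × 10^5/mL treated with 0.75 or 1.5 μM compound or DMSO (negative control) for 24 h, harvested and washed in PBS. Fixed by dropwise ice-cold 80% ethanol with vortexing, held overnight, washed twice, PI-stained 20 min in the dark. Phase distribution read by flow cytometry.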

[8] = system: CAKI-1; assay: Induction of apoptosis in human CAKI-1 cells at 1.5 uM measured after 24 hrs by Annexin-V/propidium iodide staining based flow cytometry relative to control; format: functional; how it was run: as §1
[9] = target: T2, Histone deacetylase 8 (Homo sapiens, UniProt Q9BY41); assay: Inhibition of human full-length recombinant C-terminal His-tagged HDAC8 expressed in baculovirus infected Sf9 insect cells preincubated for 5 mins followed by HDAC substrate addition and further incubated for 45 mins by fluorescence microplate reader assay
T2 sequence (Q9BY41 whole entry): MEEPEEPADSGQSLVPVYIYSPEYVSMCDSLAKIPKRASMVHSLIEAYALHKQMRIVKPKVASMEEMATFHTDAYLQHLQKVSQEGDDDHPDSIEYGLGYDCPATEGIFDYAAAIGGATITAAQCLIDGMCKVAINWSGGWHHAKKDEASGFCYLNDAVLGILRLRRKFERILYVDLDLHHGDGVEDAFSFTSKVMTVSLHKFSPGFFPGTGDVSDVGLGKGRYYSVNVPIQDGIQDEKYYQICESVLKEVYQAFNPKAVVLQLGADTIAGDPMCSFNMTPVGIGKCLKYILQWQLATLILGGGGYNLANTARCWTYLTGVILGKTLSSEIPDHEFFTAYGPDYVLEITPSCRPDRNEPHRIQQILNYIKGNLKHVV

[10] = target: Histone deacetylase 2 (Homo sapiens, UniProt Q92769); assay: Inhibition of HDAC2 in human A498 cells assessed as reduction in HDAC2 expression by Western blot analysis; format: cell-based
How it was run: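 40 μg protein (Bradford) resolved by SDS-PAGE, transferred to PVDF, blocked 1 h in milk or BSA. Primary antibody overnight, HRP secondary 1 h, ECL detection; β-actin as loading control.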

[11] = system: A498; assay: Antiproliferative activity against human A498 cells assessed as cell growth inhibition incubated for 24 hrs by MTT assay; format: functional, cell-based; settings: A498, 24 h

Sequence of Histone deacetylase 2 (Q92769 whole entry): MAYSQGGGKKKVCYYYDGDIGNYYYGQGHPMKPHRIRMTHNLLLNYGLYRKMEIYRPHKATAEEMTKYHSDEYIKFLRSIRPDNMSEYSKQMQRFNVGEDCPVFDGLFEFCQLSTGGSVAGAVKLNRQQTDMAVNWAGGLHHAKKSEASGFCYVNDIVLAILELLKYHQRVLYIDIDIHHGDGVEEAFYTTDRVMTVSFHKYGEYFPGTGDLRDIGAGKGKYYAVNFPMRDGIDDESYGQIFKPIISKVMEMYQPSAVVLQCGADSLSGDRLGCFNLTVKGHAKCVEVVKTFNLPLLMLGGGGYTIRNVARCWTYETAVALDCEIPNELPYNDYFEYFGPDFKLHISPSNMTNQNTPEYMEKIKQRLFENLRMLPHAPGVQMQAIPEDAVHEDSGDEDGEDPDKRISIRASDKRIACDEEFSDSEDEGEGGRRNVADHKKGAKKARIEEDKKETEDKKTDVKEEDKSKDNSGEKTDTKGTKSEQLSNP
Sequence of Focal adhesion kinase 1 (Q05397 whole entry): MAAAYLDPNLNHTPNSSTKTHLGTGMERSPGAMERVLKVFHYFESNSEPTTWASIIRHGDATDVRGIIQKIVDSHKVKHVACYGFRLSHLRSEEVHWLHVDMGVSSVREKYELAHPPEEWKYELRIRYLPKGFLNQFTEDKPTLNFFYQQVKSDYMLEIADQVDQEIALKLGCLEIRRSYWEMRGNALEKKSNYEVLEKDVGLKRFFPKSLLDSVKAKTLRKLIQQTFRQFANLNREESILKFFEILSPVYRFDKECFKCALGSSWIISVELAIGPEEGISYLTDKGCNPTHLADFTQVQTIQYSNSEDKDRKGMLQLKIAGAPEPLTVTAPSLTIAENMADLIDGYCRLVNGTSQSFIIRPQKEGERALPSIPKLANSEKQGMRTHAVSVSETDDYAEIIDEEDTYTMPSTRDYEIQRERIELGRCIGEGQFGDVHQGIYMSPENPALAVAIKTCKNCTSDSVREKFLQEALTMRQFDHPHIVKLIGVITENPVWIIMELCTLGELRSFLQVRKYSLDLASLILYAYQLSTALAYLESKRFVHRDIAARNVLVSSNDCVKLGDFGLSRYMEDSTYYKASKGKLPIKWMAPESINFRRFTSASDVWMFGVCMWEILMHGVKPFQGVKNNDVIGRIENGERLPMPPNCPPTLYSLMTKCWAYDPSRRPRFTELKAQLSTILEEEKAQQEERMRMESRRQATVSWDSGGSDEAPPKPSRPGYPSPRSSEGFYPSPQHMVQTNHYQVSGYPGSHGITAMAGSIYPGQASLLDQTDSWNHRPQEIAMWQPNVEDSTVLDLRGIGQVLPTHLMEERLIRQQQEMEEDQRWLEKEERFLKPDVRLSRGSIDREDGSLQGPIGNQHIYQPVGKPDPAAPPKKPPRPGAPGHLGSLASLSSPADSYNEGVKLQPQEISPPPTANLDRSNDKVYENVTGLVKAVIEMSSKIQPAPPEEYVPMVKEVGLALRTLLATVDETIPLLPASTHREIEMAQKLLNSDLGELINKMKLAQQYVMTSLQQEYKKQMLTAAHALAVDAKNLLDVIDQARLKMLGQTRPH

Compound: Cn1c(SCCCCCC(=O)NO)nnc1-c1ccncc1
- pIC50 [1]: 5.91
- Activity [2]: 50%
- pIC50 [3]: 4.86
- pIC50 [4]: 7.90
- inhibition in vitro at 10 µM [5]: 84.2%
- fold change (FC) [6]: 11
- Activity [7]: Active
- Activity [8]: 37%
- pIC50 [9]: 5.15
- inhibition [10]: Active
- pIC50 [11]: 6.02
